Measurements reported in paper PMC6583924 (European journal of medicinal chemistry, 2017).

How the values were obtained:
(h)V1a = (h)V1a (Homo sapiens, UniProt P37288); test: In vitro V1a binding assay; conditions: for inhibition at 0.01 µM: read-out: % Binding inhibition (10^−8M); for inhibition at 0.001 µM: read-out: % Binding inhibition (10^−9M); for V1a binding affinity (in words): structure-activity discussion of Tables 1 and 2
In short: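 [3H]AVP (0.3 nM; KD 0.5 nM) competition binding on human recombinant V1a expressed in CHO cells, 60 min at RT. Nonspecific binding was defined with 1 µM AVP. Test compounds were run at selected concentrations, two independent experiments each in duplicate, with % binding inhibition recorded. IC50 came from a one-site sigmoidal variable-slope fit; Ki was calculated by Cheng–Prusoff.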

Lipophilicity logD7,4 = assay type: physicochemical; conditions: pH 7.4
CD-1 mouse brain = test: Effect of anesthetics on radiotracer brain uptake in CD-1 mice; assay type: in vivo; conditions: anesthetic ip 80 mg/kg, 30 min prior the radiotracer; 30 min after radiotracer
V2 = conditions: read-out: Ki V2; cited from earlier work

(h)V1a, sequence (P37288 whole entry): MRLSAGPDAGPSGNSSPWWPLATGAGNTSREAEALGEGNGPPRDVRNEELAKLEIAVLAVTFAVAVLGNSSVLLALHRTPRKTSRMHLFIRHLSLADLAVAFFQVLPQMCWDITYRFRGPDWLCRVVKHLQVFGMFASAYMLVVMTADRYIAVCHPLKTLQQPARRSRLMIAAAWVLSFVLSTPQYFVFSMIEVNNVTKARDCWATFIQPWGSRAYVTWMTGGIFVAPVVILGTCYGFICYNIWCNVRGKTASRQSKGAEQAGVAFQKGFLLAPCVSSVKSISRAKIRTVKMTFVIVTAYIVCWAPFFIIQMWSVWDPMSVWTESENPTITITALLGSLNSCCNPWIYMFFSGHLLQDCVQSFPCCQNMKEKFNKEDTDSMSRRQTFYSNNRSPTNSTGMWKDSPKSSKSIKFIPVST

SMILES | inhibition at 0.01 µM ((h)V1a) [%] | inhibition at 0.001 µM ((h)V1a) [%] | logD (Lipophilicity logD7,4) | V1a binding affinity (in words) ((h)V1a) | Effect on radiotracer brain uptake (CD-1 mouse brain) | Ki (V2) [nM] | Ki ((h)V1a) [nM]
Cc1cnccc1-c1ccc(C(=O)N2CC3(C)CC2CC(C)(C)C3)cc1 (centres unmarked) [8h, (4-(3-Methylpyridin-4-yl)phenyl)(1,3,3-trimethyl-6-aza-bicyclo[3.2.1]octan-6-yl)methanone] | 28.9 | 10.5 | 4.4 |  |  |  | 
COc1cc(C(=O)N2CC3(C)CC2CC(C)(C)C3)ccc1-c1c[nH]c2cnccc12 (centres unmarked) [8e, (3Methoxy-4-(1H-pyrrolo[2,3-c]pyridin-3-yl)phenyl)(1,3,3-trimethyl-6-aza-bicyclo[3.2.1]octan-6yl)methanone] | 44.2 | -4.7 | 3.5 |  |  |  | 
CC1(C)CC2CC(C)(CN2C(=O)c2ccc(-c3c[nH]c4ccccc34)c(OCCF)c2)C1 (centres unmarked) [6c, (3-(2fluoroethoxy)-4-(1H-indol-3-yl)phenyl)(1,3,3-trimethyl-6-aza-bicyclo[3.2.1]octan-6yl)methanone] | 92.6 | 45.1 | 4.9 | high binding affinity |  |  | 
Cc1ccccc1-c1ccc(C(=O)N2CC3(C)CC2CC(C)(C)C3)cc1 (centres unmarked) [8g, (2’-Methylbiphenyl-4-yl)(1,3,3-trimethyl-6-aza-bicyclo[3.2.1]octan-6-yl)methanone] | 84.3 | 23.7 | 5 | good binding affinity |  |  | 
COc1cc(C(=O)Nc2ccc(F)cc2)ccc1-c1c[nH]c2ccccc12 [13e, N-(4-Fluorophenyl)-4-(1H-indol-3-yl)-3-methoxybenzamide] | 4.6 | 5 | 3.2 |  |  |  | 
Cc1ccncc1-c1ccc(C(=O)N2CC3(C)CC2CC(C)(C)C3)cc1 (centres unmarked) [8i, (4-(4-Methylpyridin-3-yl)phenyl)(1,3,3-trimethyl-6-aza-bicyclo[3.2.1]octan-6-yl)methanone] | 43.9 | 12.8 | 4.4 |  |  |  | 
Cc1ncccc1-c1ccc(C(=O)N2CC3(C)CC2CC(C)(C)C3)cc1 (centres unmarked) [8j, (4-(2-Methylpyridin-3-yl)phenyl)(1,3,3-trimethyl-6-aza-bicyclo[3.2.1]octan-6-yl)methanone] | 18.2 | -6.6 | 4.4 |  |  |  | 
COc1cc(C(=O)N2CC3(C)CC2CC(C)(C)C3)ccc1-c1ccc(F)nc1 (centres unmarked) [8a, (4-(6Fluoropyridin-3-yl)-3-methoxyphenyl)(1,3,3-trimethyl-6-aza-bicyclo[3.2.1]octan-6yl)methanone] | 33.9 | 2.9 | 3.9 | lower binding affinity compared to the lead 1 |  |  | 
COc1cc(C(=O)N2CCN(C)CC2)ccc1-c1c[nH]c2ccccc12 [13a, (4-(1H-Indol-3-yl)-3-methoxyphenyl)(4-methylpiperazin-1-yl)methanone] | 4.7 | 15.7 | 0.7 |  |  |  | 
COc1cc(C(=O)N2CC3(C)CC2CC(C)(C)C3)ccc1-c1cn(C)c2ccccc12 (centres unmarked) [8c, (3Methoxy-4-(1-methyl-1H-indol-3-yl)phenyl)(1,3,3-trimethyl-6-aza-bicyclo[3.2.1]octan-6yl)methanone] | 18.7 | 1.8 | 6 | decrease in binding affinity |  |  | 
CNC1(c2ccccc2Cl)CCCCC1=O (centres unmarked) [Ketamine] |  |  |  |  | did not significantly change |  | 
Cc1ccncc1-c1ccc(C(=O)N2CC3(C)CC2CC(C)(C)C3)c(F)c1 (centres unmarked) [8l, (2Fluoro-4-(4-methylpyridin-3-yl)phenyl)(1,3,3-trimethyl-6-aza-bicyclo[3.2.1]octan-6yl)methanone] | 19.8 | 2.4 | 4.5 | poor V1a binding affinity |  |  | 
COc1cc(C(=O)N2CC3(C)CC2CC(C)(C)C3)ccc1-c1c[nH]c2ccncc12 (centres unmarked) [8f, (3Methoxy-4-(1H-pyrrolo[3,2-c]pyridin-3-yl)phenyl)(1,3,3-trimethyl-6-aza-bicyclo[3.2.1]octan-6yl)methanone] | 39.5 | 5.2 | 2.8 |  |  |  | 
COc1cc(C(=O)N2C[C@]3(C)C[C@H]2CC(C)(C)C3)ccc1-c1c[nH]c2ccccc12 [(1S,5R)-1, (4-(1Hindol-3-yl)-3-methoxyphenyl)((1S,5R)-1,3,3-trimethyl-6-azabicyclo[3.2.1]octan-6-yl)methanone] | 87.9 | 51.4 | 4.7 |  |  | 600 | 0.66
COc1cc(C(=O)N2CCC(F)(F)CC2)ccc1-c1c[nH]c2ccccc12 [13b, (4-(1H-Indol-3-yl)-3-methoxyphenyl)(4,4-difluoropiperidin-1-yl)methanone] | 9 | 13.7 | 1.6 |  |  |  | 
COc1cc(C(=O)N2CCCN(C)CC2)ccc1-c1c[nH]c2ccccc12 [13c, (4-(1H-Indol-3-yl)-3-methoxyphenyl)(4-methyl-1,4-diazepan-1-yl)methanone] | 6.2 | 5.7 | 0.2 |  |  |  | 
CC1(C)CC2CC(C)(CN2C(=O)c2ccc(-c3c[nH]c4ccccc34)cc2F)C1 (centres unmarked) [6b, (2-Fluoro-4-(1H-Indol-3-yl)phenyl)(1,3,3-trimethyl-6-aza-bicyclo[3.2.1]octan-6-yl)methanone] | 77.1 | 33.4 | 4.8 | lower binding affinity compared to the lead 1 |  |  | 
COc1cc(C(=O)N2CC3(C)CC2CC(C)(C)C3)ccc1-c1cccnc1F (centres unmarked) [8b, (4-(2Fluoropyridin-3-yl)-3-methoxyphenyl)(1,3,3-trimethyl-6-aza-bicyclo[3.2.1]octan-6yl)methanone] | 16 | 9.7 | 4 | lower binding affinity compared to the lead 1 |  |  | 
COc1cc(C(=O)N2CC3(C)CC2CC(C)(C)C3)ccc1-c1c[nH]c2ncccc12 (centres unmarked) [8d, (3Methoxy-4-(1H-pyrrolo[2,3-b]pyridin-3-yl)phenyl)(1,3,3-trimethyl-6-aza-bicyclo[3.2.1]octan-6yl)methanone] | 28.7 | 4.4 | 2.9 |  |  |  | 
COc1cc(C(=O)NC23CC4CC(CC(C4)C2)C3)ccc1-c1c[nH]c2ccccc12 [13d, N-Adamantan-1-yl-4-(1H-indol-3-yl)-3-methoxybenzamide] | 4.8 | 7.4 | 5.8 |  |  |  | 
Cc1ccccc1-c1ccc(C(=O)N2CC3(C)CC2CC(C)(C)C3)c(F)c1 (centres unmarked) [8k, (3-Fluoro-6’-methylbiphenyl-4-yl)(1,3,3-trimethyl-6-aza-bicyclo[3.2.1]octan-6-yl)methanone] | 81.2 | 22.8 | 5.8 | good binding affinity |  |  | 
